The results in this text go back to article PMC5963734 (Neuron, 2018).

This assay has as its system PSD-95 - α-actinin interaction. Description: Competition of co-IP of α-actinin with PSD-95 from brain lysates. Also on record: species or system rat. Conditions: added to Triton X-100 brain lysate during IP of PSD-95; Figure 3D. In a few lines: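 Adult rat brain (1 g) homogenised on ice in buffer A (150 mM NaCl, 10 mM HEPES, 10 mM EDTA, 10 mM EGTA, pH 7.4) with protease inhibitors and 1% Triton X-100, then cleared at 250,000 × g for 30 min. Competitors added: PSD-95 peptide 1-13, GST-PSD-95 1-64, peptide 15-36, or Ca2+ plus CaM. Per IP, 1 mg protein, 1 μg PSD-95 antibody and protein G-Sepharose, 4 h at 4 °C; three washes.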

B1: GST-PSD-95 1-64 (N-term): GST fusion protein of the N-terminal 64 residues of PSD-95 (protein)
chain: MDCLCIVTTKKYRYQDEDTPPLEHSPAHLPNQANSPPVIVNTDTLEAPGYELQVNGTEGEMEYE
modifications: left off: GST, N-terminal, kept
Turning to B1, the “disruption of co-IP of α-actinin with PSD-95” value is “disrupted”.
